Each block holds one compound with its values, some of them ahead of it. Activity calls are given as the source filed them. The calls are words filed in the database; no cut-off is given here.
Tests used:
[1] = biological target: T1, DNA topoisomerase 1 (Homo sapiens) (UniProt P11387); experiment: Inhibition of human topoisomerase 1 assessed as induction of DNA damage using 161 base-pair fragment form pBluescript SK(-) phagemid DNA substrate by DNA cleavage assay
T1 sequence (whole entry): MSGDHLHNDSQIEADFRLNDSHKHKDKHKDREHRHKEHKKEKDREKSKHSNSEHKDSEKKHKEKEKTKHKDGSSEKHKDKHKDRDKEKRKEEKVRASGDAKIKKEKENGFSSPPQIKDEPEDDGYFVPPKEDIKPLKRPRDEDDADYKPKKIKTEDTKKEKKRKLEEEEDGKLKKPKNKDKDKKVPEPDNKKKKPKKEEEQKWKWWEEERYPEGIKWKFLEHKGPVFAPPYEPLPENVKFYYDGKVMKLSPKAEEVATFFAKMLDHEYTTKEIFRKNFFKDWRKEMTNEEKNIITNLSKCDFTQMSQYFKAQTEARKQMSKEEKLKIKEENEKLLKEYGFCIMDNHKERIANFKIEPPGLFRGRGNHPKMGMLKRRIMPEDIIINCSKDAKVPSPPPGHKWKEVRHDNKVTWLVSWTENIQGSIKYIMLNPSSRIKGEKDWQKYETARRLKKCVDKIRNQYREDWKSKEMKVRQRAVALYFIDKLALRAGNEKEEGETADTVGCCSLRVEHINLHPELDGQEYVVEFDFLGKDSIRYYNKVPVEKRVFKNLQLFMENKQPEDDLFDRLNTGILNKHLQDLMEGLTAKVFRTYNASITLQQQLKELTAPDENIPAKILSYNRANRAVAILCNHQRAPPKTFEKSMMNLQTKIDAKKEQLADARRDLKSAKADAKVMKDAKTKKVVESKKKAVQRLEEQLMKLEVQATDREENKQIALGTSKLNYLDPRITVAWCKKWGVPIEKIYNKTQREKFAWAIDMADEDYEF
Method in brief: (§1)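 Baculovirus-purified human recombinant Top1 with 161 bp PvuII/HindIII fragment of pBluescript SK(-), 3'-end labeled at HindIII site with [α-32P]-dGTP by Klenow fill-in (~50 000 dpm/reaction). Incubated with drug, four 10-fold dilutions from 100 μM, 30 min at 22 °C. Stopped with 0.5% SDS (final), resolved on denaturing 16% polyacrylamide/7 M urea gels. Cleavage scored semiquantitatively.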

[2] = biological target: T1, DNA topoisomerase 1 (Homo sapiens); experiment: Inhibition of human topoisomerase 1 assessed as induction of DNA cleavage at base-pair 97 using 161 base-pair fragment form pBluescript SK(-) phagemid DNA substrate by DNA cleavage assay; method in brief: as §1
[3] = Solubility of the compound in chloroform solvent; assay type: physicochemical
[4] = Solubility of the compound in methanol solvent; assay type: physicochemical
[5] = Solubility of the compound in dimethyl sulfoxide solvent; assay type: physicochemical
[6] = test system: DU-145; experiment: Antiproliferative activity against human DU145 cells after 48 hrs by SRB assay; assay type: functional; conditions: DU-145, 48 h
[7] = test system: UO-31; experiment: Antiproliferative activity against human UO31 cells after 48 hrs by SRB assay; assay type: functional; conditions: UO-31, 48 h
[8] = test system: COLO 205; experiment: Antiproliferative activity against human COLO205 cells after 48 hrs by SRB assay; assay type: functional; conditions: COLO 205, 48 h
[9] = Antiproliferative activity against human OVACR3 cells after 48 hrs by SRB assay; assay type: functional; conditions: OVACR3, 48 h
[10] = test system: SN12C; experiment: Antiproliferative activity against human SN12C cells after 48 hrs by SRB assay; assay type: functional
[11] = test system: UACC-62; experiment: Antiproliferative activity against human UACC62 cells after 48 hrs by SRB assay; assay type: functional; conditions: UACC-62, 48 h
[12] = test system: MCF7; experiment: Antiproliferative activity against human MCF7 cells after 48 hrs by SRB assay; assay type: functional; conditions: MCF7, 48 h
[13] = Antiproliferative activity against human RPMI18226 cells after 48 hrs by SRB assay; assay type: functional; conditions: RPMI18226, 48 h
[14] = test system: K562; experiment: Antiproliferative activity against human K562 cells after 48 hrs by SRB assay; assay type: functional; conditions: K562, 48 h
[15] = test system: IGROV-1; experiment: Antiproliferative activity against human IGROV1 cells after 48 hrs by SRB assay; assay type: functional; conditions: IGROV-1, 48 h
[16] = biological target: T1, DNA topoisomerase 1 (Homo sapiens); experiment: Inhibition of human topoisomerase 1 assessed as induction of DNA cleavage at base-pair 119 using 161 base-pair fragment form pBluescript SK(-) phagemid DNA substrate by DNA cleavage assay; method in brief: as §1
[17] = test system: HCT-116; experiment: Antiproliferative activity against human HCT116 cells after 48 hrs by SRB assay; assay type: functional; conditions: HCT-116, 48 h
[18] = test system: HOP-62; experiment: Antiproliferative activity against human HOP62 cells after 48 hrs by SRB assay; assay type: functional; conditions: HOP-62, 48 h
[19] = test system: SF-539; experiment: Antiproliferative activity against human SF539 cells after 48 hrs by SRB assay; assay type: functional; conditions: SF-539, 48 h

SMILES: COc1cc2c(=O)n(C)c3c4ccccc4[nH]c(=O)c3c2cc1OC
inhibition [1]: inactive

inhibition [2]: Active
solubility [3]: soluble
solubility [4]: soluble
solubility [5]: soluble
SMILES: COc1cc2c(=O)n(C)c3c4ccccc4nc(Cl)c3c2cc1OC
inhibition [1]: Active

GI50 [6]: 10.5 µM
GI50 [8]: 0.33 µM
inhibition [2]: Active
GI50 [12]: 0.4 µM
GI50 [14]: 0.2 µM
solubility [3]: soluble
solubility [4]: soluble
inhibition [16]: Active
GI50 [17]: 4.16 µM
solubility [5]: soluble
SMILES: COc1cc2c(=O)n(CCCN3CCOCC3)c3c4ccccc4nc(Cl)c3c2cc1OC
GI50 [7]: 0.02 µM
GI50 [9]: 6.3 µM
GI50 [10]: 13.2 µM
GI50 [11]: 6.8 µM
GI50 [13]: 0.1 µM
GI50 [15]: 0.03 µM
GI50 [18]: 4.7 µM
GI50 [19]: 12.3 µM
inhibition [1]: Active

SMILES: COc1cc2c(=O)n(CCCO)c3c4ccccc4[nH]c(=O)c3c2cc1OC
inhibition [1]: inactive

SMILES: C=CCn1c(=O)c2cc(OC)c(OC)cc2c2c(=O)[nH]c3ccccc3c21
inhibition [1]: inactive

SMILES: COc1cc2c(OC)nc3c4ccccc4nc(OC)c3c2cc1OC
inhibition [1]: inactive

GI50 [6]: 4.8 µM
GI50 [8]: > 100 µM
GI50 [12]: 1.9 µM
GI50 [14]: 6 µM
GI50 [17]: 11.5 µM
SMILES: COc1cc2c3c(n(C)c(=O)c2cc1OC)-c1cc2c(cc1C3=O)OCO2
GI50 [7]: 1.7 µM
GI50 [9]: 22.4 µM
GI50 [10]: 25.7 µM
GI50 [11]: 0.6 µM
GI50 [13]: > 100 µM
GI50 [15]: 0.01 µM
GI50 [18]: 2.8 µM
GI50 [19]: 1.7 µM

SMILES: COc1cc2c(Cl)nc3c4ccccc4nc(Cl)c3c2cc1OC
inhibition [1]: inactive
